# Assay outcomes deposited in PubChem by several laboratories.
# KCNK3 inh: human KCNK3 channel inhibitors, primary screen, CHO cells, FluxOR thallium flux, B-score; FluxOR fluorescence; active compounds read low; B-score at 10 µM; 340,000 compounds, 0.84% hits;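 active = B-score under library mean minus 4 SD, starting fluorescence ratio at most library mean plus 5 SD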;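 note: more negative B-score means stronger inhibition of thallium flux through KCNK3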
# KCNQ1 inh: inhibitors of human KCNQ1 channel, primary screen, cell-based, thallium flux, high-throughput; CHO-K1 KCNQ1, FluxOR thallium flux fluorescence; active compounds read high; AID 2642, 2010; Potassium voltage-gated channel subfamily KQT member 1 (Homo sapiens), P51787; 310,000 compounds, 1.3% hits; B-score at 10 µM;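 active = compounds whose thallium flux B-score, printed positive for inhibition, exceeds three library SD while starting fluorescence stays within three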;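 note: channel opened by potassium depolarization with thallium stimulus after 20 min compound exposure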
# KCC2 mod: KCC2 cotransporter modulators, thallium flux, primary screen, cell-based, HEK293 KCC2, FluoZin-2 fluorescence, MLSMR; KCC2 cells, thallium flux FluoZin-2 fluorescence; B-score of Tl+ flux slope (higher = more flux/activation; lower = inhibition) at 10 µM; 190,000 compounds, 2.2% hits; AID 1456, 2008;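 active = thallium flux slope and its plate-corrected score both differing from the plate sample mean at a set confidence after two filtering rounds, in either direction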;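 note: slope of fluorescence scaled to starting intensity during 10 to 20 s after thallium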
# KCNK9 block: KCNK9 potassium channel inhibitors, primary screen, HEK293 cells, thallium flux | 310,000 compounds, 1.2% hits | FluxOR thallium flux fluorescence; active compounds read low | B-score at 10 µM | Potassium channel subfamily K member 9 (Homo sapiens), Q9NPC2;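 active = ratio B-score over 3 SD below the library mean, with starting fluorescence within 5 SD of its mean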;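 note: negative B-score means less thallium flux so channel inhibition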
# hERG protect: hERG rescue from dofetilide block, primary screen, cell-based, CHO-hERG, FluxOR thallium flux, dofetilide IC70; AID 1511, 2009; 310,000 compounds, 0.51% hits; dofetilide IC70 present; Voltage-gated inwardly rectifying potassium channel KCNH2 (Homo sapiens), Q12809; activation (rescue from dofetilide block), less the hit threshold, % at 10 µM;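 active = activation above the mean of controls blocked by dofetilide plus 5 SD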;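 note: thallium influx through hERG after potassium depolarization seen as dye fluorescence rise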
# KCNQ1 pot: potentiators or activators of KCNQ1 channel, primary screen, cell-based, thallium flux, high-throughput; Potassium voltage-gated channel subfamily KQT member 1 (Homo sapiens), P51787; CHO-K1 KCNQ1, thallium flux FluxOR fluorescence; active compounds read high; B-score at 10 µM; 310,000 compounds, 0.35% hits; AID 2648, 2010;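 active = fluorescence ratio B-score, a plate-corrected score, at least three library SD, with initial intensity B-score within 5 SD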
#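 assay system = KCNQ1-transfected CHO-K1 cells | medium = assay buffer with matched DMSO | probe or stimulus = depolarizing K+/Tl+ stimulus, K2SO4 and Tl2SO4 each 12.5 mM in 5x stock | dosing = single dose | incubation = dye 90 min, compound 20 min, room temperature | detection = kinetic FluxOR fluorescence, 10 s baseline plus 110 s post-stimulus | evaluation = ratio B score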
# * marks the source's active call; other numbers are inactive results; i = inactive; nt = no result given. Sampled rows, rich in hits. Any-hit rate of the full collection: about 4.1%.
SMILES,KCNK3 inh,KCNQ1 inh,KCC2 mod,KCNK9 block,hERG protect,KCNQ1 pot
O=C(NC(=S)Nc1ccccc1)C1CCCCC1,i,i,nt,i,-8,i
Cc1cccc(C(=O)Nc2sc(C)c(-c3ccccc3)c2C#N)c1,i,6*,0.38,i,-5,i
COc1cccc(NC(=O)CN2CCN(C(=O)c3ccco3)CC2)c1,i,i,nt,i,1,i
Cc1ccc(C(=O)NNC(=S)NC(=O)c2ccco2)cc1,i,i,55*,i,-6,i
CSc1ccc(CN(C)Cc2cc(=O)oc3c(C)c(C)ccc23)cc1,i,7*,nt,i,-15,i
O=C1C=CC(=O)N1CCNc1ncc(C(F)(F)F)cc1Cl,i,i,-0.76,i,-20,18*
CC(C)(C)NCC(O)COc1ccccc1C(C)(C)C (stereo not given),i,i,0.077,i,-11,8*
N#Cc1c(N)nc(SCC(=O)C23CC4CC(CC(C4)C2)C3)c(C#N)c1-c1ccc(Cl)cc1,i,i,0.31,i,-8,i
COc1cc(NC(=O)CSc2ncnc3sc4c(c23)CCC(C)C4)c(C(=O)O)cc1OC (stereo not given),i,i,nt,i,51*,39*
O=C(COc1ccc(Cl)cc1)NCCSCc1cccc(Cl)c1,i,6*,0.11,i,-1,i
N#Cc1c(NC(=O)CSc2ccccn2)oc(-c2ccccc2)c1-c1ccccc1,i,7*,nt,i,-11,i
CC(=O)c1cccc(NC(=S)NCCCCc2ccccc2)c1,i,6*,-3.2,i,-9,i
Cc1ccc(NC(=O)CNCc2ccccc2Cl)cc1S(=O)(=O)N(C)C,i,i,nt,i,-7,i
O=C1CC(N(CCc2ccccc2)C(=S)Nc2ccccc2)C(=O)N1c1ccc(Br)cc1 (stereo not given),i,6*,-0.33,i,-4,i
CCCCOC(=O)c1ccc(NC(C)=O)cc1,i,i,0.6,i,-9,i
O=c1[nH]cc(N=Cc2cc(Cl)cc(Cl)c2O)c(=O)[nH]1,i,i,nt,i,2,18*
Cc1ccc(NC(=S)NC(=O)c2sc3ccccc3c2Cl)c(C(=O)O)c1,nt,i,60*,i,8.6*,9*
CC(=O)c1c(C(C)=O)c(C)n(-c2cccc([N+](=O)[O-])c2)c1C,i,i,0.042,i,-2,i
O=C(c1ccco1)N1CCN(Cc2cc(=O)c(OCc3c(F)cccc3Cl)co2)CC1,i,i,nt,i,-12,i
CCOC(=O)Cc1csc(NC(=S)NC(=O)c2ccccc2)n1,i,i,52*,i,-5,i
CCOC(=O)CC(NC(=O)c1cccs1)c1ccc(OCC)cc1 (stereo not given),i,i,-0.018,i,8.6*,i
Cc1ccc(NC(=O)CN(C)C(=O)C(Sc2ccccc2)c2ccccc2)cc1 (stereo not given),i,nt,nt,nt,nt,nt
O=C(N1CCN(c2ccccn2)CC1)N1c2ccccc2Sc2ccccc21,i,i,0.037,-7.6*,-9,i
O=C(c1ccco1)N1CCN(C(=O)c2ccc(COc3ccc(Cl)cc3Cl)o2)CC1,i,i,-3.4*,i,-25,i
COc1cccc(OC)c1OCc1cc(C2C3CCCC=C3C(C#N)=C(N)C2(C#N)C#N)c(C)cc1C (stereo not given),i,7*,nt,i,-4,i
SMILES,KCNK3 inh,KCNQ1 inh,KCC2 mod,KCNK9 block,hERG protect,KCNQ1 pot
Nc1nc(SCC(=O)Nc2cccc(S(=O)(=O)N3CCCCCC3)c2)n[nH]1,i,i,-0.8,i,-1,i
COCc1nc2ccccc2n1Cc1ccccc1,i,i,nt,i,-7,i
Cn1c(SCC(=O)N2CCCCCC2)nc2c(c1=O)SCC2,i,i,nt,i,-9,i
CCc1ccc(NC(=O)C(=O)NNC(=O)c2cccc(OC)c2)cc1,i,i,nt,i,38*,76*
CCc1ccccc1OCC(=O)NCC1COc2ccccc2O1 (stereo not given),i,nt,nt,nt,nt,nt
CCCN1C(=O)/C(=C\C=C2/Sc3ccccc3N2CC)SC1=S,nt,i,nt,i,-11,i
O=C1C(Cl)=C(NCCN2CCCCC2)C(=O)c2ccccc21,i,6*,-0.29,i,-21,i
CC(C)(O)/C=C/C[C@](C)(O)C1CC[C@]2(C)C1[C@H](O[C@H]1O[C@@H](CO)[C@H](O)[C@@H](O)[C@@H]1O)CC1[C@@]3(C)CC[C@H](O)C(C)(C)C3[C@@H](O)C[C@]12C (stereo not given in full),i,nt,nt,nt,nt,nt
Cc1ccc(NC(=O)COc2ccccc2C(=O)NCCN(C)C)cc1,nt,i,0.62,i,6.9*,i
CCC1c2ccc(C)n2CCN1C(=O)Nc1ccccc1C(=O)OC (stereo not given),i,i,-0.1,-7*,-8,i
O=C1C(=O)N(C/C=C/c2ccccc2)c2ccccc21,i,i,nt,i,-2,i
c1ccc(Nc2nc(N3CCCCC3)nc(N3CCCCC3)n2)cc1,i,9*,-1.1,i,-14,i
Cc1ccc(Oc2ccc(OCC(=O)NC(CC(C)C)C(=O)O)cc2)cc1 (stereo not given),i,i,-0.088,i,4.9*,i
CCN(CC)c1ccc2c(-c3ccc(S(=O)(=O)O)cc3S(=O)(=O)[O-])c3ccc(=[N+](CC)CC)cc-3oc2c1,i,25*,nt,i,-41,i
Cc1csc(NC(=S)NC(=O)c2ccccc2)n1,i,i,nt,i,4.7*,i
Clc1ccc(CN(Cc2ccc(Cl)cc2)c2nn[nH]n2)cc1,i,i,-5.9*,i,-18,i
CC1(C)Cc2c(cnn2-c2ccccc2)C(NC(=O)CCCN2CCCCC2=O)C1 (stereo not given),i,i,nt,i,-2,i
O=C(NC(=S)Nc1cccnc1Cl)c1ccc(Cl)cc1,i,i,nt,i,-3,i
S=C(NCC1CCCO1)N1CCN(c2cccc(Cl)c2)CC1 (stereo not given),i,i,-1.1,i,-13,i
CSc1ccc(C(=O)C2CCCN(C(=O)CCCn3cncn3)C2)cc1 (stereo not given),i,i,0.065,i,-5,i
